# Reference: ChEMBL document CHEMBL3259690, “Synthesis, structure-activity relationships, and biological studies of chromenochalcones as potential antileishmanial agents” (J Med Chem, 2014)
# Activity calls are given as the source filed them. The calls are words filed in the database; no cut-off is given here.
# Legend:
# Leishmania donovani [1] = assay: Antileishmanial activity against intracellular amastigote form of Leishmania donovani MHOM/IN/80/Dd8 expressing luciferase gene infected in mouse J774A1 cells after 72 hrs by luminescence analysis; format: functional, organism-based; details: MHOM/IN/80/Dd8, J774.A1, 72 h
# In short: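 J774A.1 macrophages (4 × 10⁴/mL, RPMI-1640 + 10% HIFBS, 37 °C, 5% CO₂), after 24 h infected with stationary-phase luciferase promastigotes (4 × 10⁵/mL). Free parasites washed off after 24 h. Compound added at up to 7 dilutions from 40 μM for 72 h. Luminescence read after Steady Glo in PBS. IC₅₀ from four-parameter Hill fit; at least duplicate measurements.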
# Leishmania donovani [2] = assay: Antileishmanial activity against extracellular promastigote form of Leishmania donovani MHOM/IN/80/Dd8 expressing firefly luciferase gene assessed as inhibition of parasitic multiplication at 25 uM after 96 hrs by luminescence analysis; format: functional; details: for inhibition at 25 µM: MHOM/IN/80/Dd8, 96 h
# In short: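 Late-log luciferase-expressing Dd8 promastigotes, 5 × 10⁵/mL in complete M-199, incubated with compound at 24 °C for 96 h. Aliquot mixed with Steady Glo and luminescence read as RLU. Inhibition of multiplication taken from luciferase signal of treated versus untreated parasites.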
# [3] = Cytotoxicity against African green monkey Vero cells after 72 hrs by MTT assay; format: cell-based; details: chlorocebus sabaeus
# In short: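 Vero cells at 1 × 10⁵/mL exposed to seven concentrations from 400 μM at 37 °C, 5% CO₂, for 72 h. MTT (5 mg/mL) added for 2 h at 37 °C, formazan dissolved in DMSO, absorbance read at 544 nm. CC₅₀ estimated by the Huber and Koella method; at least duplicate measurements.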
# [4] = Selectivity index, ratio of CC50 for African green monkey Vero cells to IC50 for Leishmania donovani MHOM/IN/80/Dd8 intracellular amastigote form expressing luciferase gene infected in mouse J774A1 cells; format: functional, J774.A1
# In short: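 Ratio of CC₅₀ in Vero cells (72 h MTT) to IC₅₀ against luciferase-expressing amastigotes in J774A.1 macrophages (72 h luminescence).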
# [5] = Cytotoxicity against mouse J774A1 cells infected with Leishmania donovani expressing luciferase gene; format: cell-based; details: j774.a1
# Leishmania donovani [6] = assay: Antileishmanial activity against Leishmania donovani MHOM/IN/80/Dd8 amastigotes infected in syrian golden hamster assessed as decrease in parasite count in spleen at 30 mg/kg/day, po for 5 days measured on day 7 after last dose administration by giemsa staining; format: functional; details: MHOM/IN/80/Dd8, Spleen
# In short: (§1)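 Golden hamsters of either sex infected intracardially with 1 × 10⁷ L. donovani Dd8 amastigotes. After 15−20 days, pretreatment spleen biopsy; animals with +1 grade infection (5−10 amastigotes/100 spleen cell nuclei) used, 5−6 per compound. Aqueous suspensions dosed IP or PO for 5−10 consecutive days starting 2 days after biopsy. Splenic biopsies on day 7 and 28 after last dose, Giemsa counts; PI = 100 − [(ANAT×100)/(INAT×TIUC)].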
# Leishmania donovani [7] = assay: Antileishmanial activity against Leishmania donovani MHOM/IN/80/Dd8 amastigotes infected in syrian golden hamster assessed as decrease in parasite count in spleen at 30 mg/kg/day, po for 5 days measured on day 28 after last dose administration by giemsa staining; format: functional; details: MHOM/IN/80/Dd8, Spleen; in short: as §1
# Leishmania donovani [8] = assay: Antileishmanial activity against Leishmania donovani MHOM/IN/80/Dd8 amastigotes infected in syrian golden hamster assessed as decrease in parasite count in spleen at 50 mg/kg/day, po for 5 days measured on day 7 after last dose administration by giemsa staining; format: functional; details: MHOM/IN/80/Dd8, Spleen; in short: as §1
# Leishmania donovani [9] = assay: Antileishmanial activity against Leishmania donovani MHOM/IN/80/Dd8 amastigotes infected in syrian golden hamster assessed as decrease in parasite count in spleen at 50 mg/kg/day, po for 5 days measured on day 28 after last dose administration by giemsa staining; format: functional; details: MHOM/IN/80/Dd8, Spleen; in short: as §1
# Leishmania donovani [10] = assay: Antileishmanial activity against Leishmania donovani MHOM/IN/80/Dd8 amastigotes infected in syrian golden hamster assessed as decrease in parasite count in spleen at 40 mg/kg/day, ip for 5 days measured on day 7 after last dose administration by giemsa staining; format: functional, organism-based; in short: as §1
# Leishmania donovani [11] = assay: Antileishmanial activity against Leishmania donovani MHOM/IN/80/Dd8 amastigotes infected in syrian golden hamster assessed as decrease in parasite count in spleen at 40 mg/kg/day, ip for 5 days measured on day 28 after last dose administration by giemsa staining; format: functional, organism-based; in short: as §1
Compound,IC50 (Leishmania donovani [1]) [µM],inhibition at 25 µM (Leishmania donovani [2]) [%],CC50 at 72 h [3] [µM],Ratio CC50/IC50 [4],other results
CC(C)=CCCC1(C)C=Cc2c(ccc(C(=O)/C=C/c3ccc(O)c(C=O)c3)c2O)O1 (stereo unspecified),> 20,94.6,,,
CC(C)=CCCC1(C)C=Cc2c(ccc(/C=C/C(=O)c3ccc(C)c(C)c3)c2O)O1 (stereo unspecified),> 20,93.2,,,
COc1ccc(C(=O)c2cc3cc(/C=C/C(=O)c4ccc5c(c4O)C=CC(C)(CCC=C(C)C)O5)ccc3o2)cc1 (stereo unspecified),> 20,92.9,,,
CC(C)=CCCC1(C)C=Cc2c(ccc(/C=C/C(=O)c3ccc(C)cc3)c2O)O1 (stereo unspecified),> 20,92.7,,,
CC(=O)N1N=C(c2ccc3c(c2O)C=CC(C)(CCC=C(C)C)O3)CC1c1cccnc1 (stereo unspecified),6.4,99.5,88.5,13.8,
CC(C)=CCCC1(C)C=Cc2c(ccc(C(=O)/C=C/c3ccc4oc(C(=O)c5ccccc5)cc4c3)c2O)O1 (stereo unspecified),> 20,94.4,,,
CC(C)=CCCC1(C)C=Cc2c(ccc(C(=O)/C=C/c3cc4cc(C)ccc4nc3Cl)c2O)O1 (stereo unspecified),,100,,,Activity [5]: Toxic
CC(C)=CCCC1(C)C=Cc2c(ccc(C(=O)/C=C/c3ccc4occc4c3)c2O)O1 (stereo unspecified),> 20,96.5,,,
CC(C)=CCCC1(C)C=Cc2c(ccc(C(=O)/C=C/c3ccc(O)cc3)c2O)O1 (stereo unspecified) [LESPEOL],16.5,97.5,190,11.5,
CCCCCCCCCCCCCCCCOP(=O)([O-])OCC[N+](C)(C)C [MILTEFOSINE],,100,,,inhibition in vivo at 30 mg/kg/day (Leishmania donovani [6]): 98.5%; inhibition in vivo at 30 mg/kg/day (Leishmania donovani [7]): 83.2%
CC(C)=CCCC1(C)C=Cc2c(ccc(C(=O)/C=C/c3cccnc3)c2OCCN2CCCCC2)O1 (stereo unspecified),1.7,99.8,65.2,38.3,inhibition in vivo at 50 mg/kg/day (Leishmania donovani [8]): 73.2%; inhibition in vivo at 50 mg/kg/day (Leishmania donovani [9]): 50%
sodium stibogluconate,,,,,inhibition (Leishmania donovani [10]): 89.5%; inhibition (Leishmania donovani [11]): 72.5%; inhibition (Leishmania donovani [2]): inactive
CC(C)=CCCC1(C)C=Cc2c(ccc(C(=O)CCc3cccnc3)c2O)O1 (stereo unspecified),11,98.5,266,24.1,
COc1ccc(/C=C/C(=O)c2ccc3c(c2O)CCC(C)(CCCC(C)C)O3)cc1 (stereo unspecified),> 20,62.3,,,
CC(C)=CCCC1(C)C=Cc2c(ccc(C(=O)/C=C/c3cccc(-c4ncc(-c5cccc(O)c5)o4)c3)c2O)O1 (stereo unspecified),5.8,99.5,> 400,>68.9,
CC(C)=CCCC1(C)C=Cc2c(ccc(C(=O)/C=C/c3cc(C=O)ccc3O)c2O)O1 (stereo unspecified),10.7,91.2,59.4,5.5,
CC(C)=CCCC1(C)C=Cc2c(ccc(C(=O)/C=C/c3ccc(OCCN4CCCCC4)cc3)c2OCCN2CCCCC2)O1 (stereo unspecified),6.3,99.9,,31.9,
